This is an account of results in ChEMBL document CHEMBL3856243, “Structure-Activity Relationships and Kinetic Studies of Peptidic Antagonists of CBX Chromodomains” (J Med Chem, 2016).

Activity calls are given as the source filed them. No cut-off for these calls is given here. Square brackets hold non-standard residues; d marks the D form. Peptide text beside a SMILES is read from it. * marks the point of attachment. Benzoyl(4-tBu) = CC(C)(C)c1ccc(C(=O)*)cc1; Lys(Et2) = CCN(CC)CCCC[C@H](N)C(=O)O

As a reminder, the Kd is the concentration at which binding is half-saturated. Read a low Kd as higher affinity.

In test [1] the target is T1, Chromobox protein homolog 2 (Homo sapiens, UniProt Q14781).
T1 sequence (Q14781 whole entry): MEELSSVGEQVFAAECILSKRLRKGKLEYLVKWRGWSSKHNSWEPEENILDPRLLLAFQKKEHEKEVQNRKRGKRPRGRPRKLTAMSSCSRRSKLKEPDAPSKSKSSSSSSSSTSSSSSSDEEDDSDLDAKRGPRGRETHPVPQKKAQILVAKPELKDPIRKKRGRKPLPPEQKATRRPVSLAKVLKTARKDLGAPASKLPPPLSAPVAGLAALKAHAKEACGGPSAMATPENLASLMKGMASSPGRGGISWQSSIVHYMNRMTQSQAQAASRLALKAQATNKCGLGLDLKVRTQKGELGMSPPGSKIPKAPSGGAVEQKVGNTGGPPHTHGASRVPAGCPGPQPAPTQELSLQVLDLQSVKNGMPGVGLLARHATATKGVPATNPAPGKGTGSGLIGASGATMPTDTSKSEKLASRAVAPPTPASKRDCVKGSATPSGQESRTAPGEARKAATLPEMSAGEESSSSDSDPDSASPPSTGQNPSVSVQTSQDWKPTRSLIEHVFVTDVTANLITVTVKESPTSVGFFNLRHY
Description: Binding affinity to human N-terminal his-tagged CBX2 chromodomain (9 to 66 residues) expressed in Escherichia coli Rosetta BL21(DE3)pLysS by ITC method.

Test [2] concerns the target T2, Chromodomain Y-like protein (Homo sapiens, UniProt Q9Y232).
T2 sequence (Q9Y232 whole entry): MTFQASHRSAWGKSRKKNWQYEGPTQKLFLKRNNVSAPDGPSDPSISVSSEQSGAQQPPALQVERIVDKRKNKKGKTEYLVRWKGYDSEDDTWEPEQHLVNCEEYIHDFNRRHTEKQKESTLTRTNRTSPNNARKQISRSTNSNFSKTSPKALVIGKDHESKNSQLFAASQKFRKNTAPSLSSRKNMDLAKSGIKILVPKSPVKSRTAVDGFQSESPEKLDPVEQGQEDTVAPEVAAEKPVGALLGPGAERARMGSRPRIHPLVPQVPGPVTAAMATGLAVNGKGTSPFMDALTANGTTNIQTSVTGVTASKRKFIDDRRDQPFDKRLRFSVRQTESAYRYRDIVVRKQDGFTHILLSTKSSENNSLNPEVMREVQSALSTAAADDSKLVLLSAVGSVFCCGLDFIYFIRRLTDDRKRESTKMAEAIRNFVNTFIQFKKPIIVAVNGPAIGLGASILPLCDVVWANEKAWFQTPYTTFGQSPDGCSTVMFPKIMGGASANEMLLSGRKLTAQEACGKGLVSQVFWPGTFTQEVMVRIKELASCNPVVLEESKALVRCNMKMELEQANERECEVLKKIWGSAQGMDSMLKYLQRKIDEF
Briefly: Binding affinity to human N-terminal GST-tagged CDYL1b chromodomain (1 to 78 residues) expressed in Escherichia coli Rosetta BL21(DE3)pLysS by ITC method. (In ITC the heat of successive injections is recorded.)

Test [3] concerns the target Chromobox protein homolog 1 (Homo sapiens, UniProt P83916). Briefly: Binding affinity to CBX1 chromodomain (unknown origin) by ITC method.
Test [4] has as its target T3, Chromobox protein homolog 8 (Homo sapiens, UniProt Q9HC52).
T3 sequence (Q9HC52 whole entry): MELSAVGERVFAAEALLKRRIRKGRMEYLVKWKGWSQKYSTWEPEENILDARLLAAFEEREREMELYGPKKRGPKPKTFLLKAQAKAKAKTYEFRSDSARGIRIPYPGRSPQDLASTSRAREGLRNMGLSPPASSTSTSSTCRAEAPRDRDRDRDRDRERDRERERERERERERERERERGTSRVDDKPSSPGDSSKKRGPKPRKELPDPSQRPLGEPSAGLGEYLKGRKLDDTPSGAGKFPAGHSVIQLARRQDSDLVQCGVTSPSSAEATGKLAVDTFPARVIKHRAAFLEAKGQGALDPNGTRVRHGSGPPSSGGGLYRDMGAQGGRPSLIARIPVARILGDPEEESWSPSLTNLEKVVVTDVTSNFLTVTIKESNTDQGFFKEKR
Briefly: Binding affinity to human N-terminal his-tagged CBX8 chromodomain (8 to 61 residues) expressed in Escherichia coli Rosetta BL21(DE3)pLysS by ITC method.

Test [5] deals with T4, Testis-specific chromodomain protein Y 1 (Homo sapiens, UniProt Q9Y6F8).
T4 sequence (Q9Y6F8 whole entry): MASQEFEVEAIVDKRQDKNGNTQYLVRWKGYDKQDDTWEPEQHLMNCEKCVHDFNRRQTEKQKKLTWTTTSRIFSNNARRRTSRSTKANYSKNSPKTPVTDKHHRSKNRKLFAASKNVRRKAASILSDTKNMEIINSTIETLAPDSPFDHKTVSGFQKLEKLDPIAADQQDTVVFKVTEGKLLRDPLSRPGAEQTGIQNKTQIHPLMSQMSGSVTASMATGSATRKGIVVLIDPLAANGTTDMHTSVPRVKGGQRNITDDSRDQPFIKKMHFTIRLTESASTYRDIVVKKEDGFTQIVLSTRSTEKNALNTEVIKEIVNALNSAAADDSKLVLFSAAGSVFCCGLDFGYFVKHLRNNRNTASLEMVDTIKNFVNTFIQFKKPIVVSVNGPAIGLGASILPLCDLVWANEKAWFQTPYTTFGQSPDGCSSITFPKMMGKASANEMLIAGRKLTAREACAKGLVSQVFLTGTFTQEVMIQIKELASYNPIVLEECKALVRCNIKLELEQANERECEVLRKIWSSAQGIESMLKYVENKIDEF
Description: Binding affinity to human N-terminal GST-tagged CDY1 chromodomain (1 to 101 residues) expressed in Escherichia coli Rosetta BL21(DE3)pLysS by ITC method.

The target of test [6] is T5, Chromodomain Y-like protein 2 (Homo sapiens, UniProt Q8N8U2).
T5 sequence (Q8N8U2 whole entry): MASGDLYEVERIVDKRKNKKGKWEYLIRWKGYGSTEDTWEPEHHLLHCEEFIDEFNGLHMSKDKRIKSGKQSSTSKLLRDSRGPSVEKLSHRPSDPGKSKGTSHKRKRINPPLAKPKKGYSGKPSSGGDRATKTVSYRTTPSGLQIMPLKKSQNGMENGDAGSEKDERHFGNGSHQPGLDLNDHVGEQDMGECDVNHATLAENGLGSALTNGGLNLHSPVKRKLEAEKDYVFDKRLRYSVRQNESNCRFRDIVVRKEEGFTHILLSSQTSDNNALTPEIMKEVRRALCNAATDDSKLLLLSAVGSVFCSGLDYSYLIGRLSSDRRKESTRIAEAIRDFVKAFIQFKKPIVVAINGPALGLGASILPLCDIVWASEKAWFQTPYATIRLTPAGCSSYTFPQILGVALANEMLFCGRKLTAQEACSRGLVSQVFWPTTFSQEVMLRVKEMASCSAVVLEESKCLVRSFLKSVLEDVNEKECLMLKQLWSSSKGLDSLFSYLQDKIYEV

The target of test [7] is Chromobox protein homolog 5 (Homo sapiens, UniProt P45973). Description: Binding affinity to CBX5 chromodomain (unknown origin) by ITC method.
Test [8] deals with PC-3. Briefly: Antiproliferative activity against human PC3 cells assessed as reduction in cell count at 30 uM measured after 72 hrs by DAPI-staining based microscopic method. In kind it is functional. In a few lines:
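PC3 cells seeded at 400/well, adhered overnight, then given DMEM + 10% FBS with 30 µM compound or DMSO for 72 h; fixed in ice-cold methanol, rehydrated in PBS, nuclei stained with DAPI (0.05 µg/ml) and counted by high content microscopy; counts normalized to DMSO control (n ≥ 4).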

In test [9] the target is T6, Chromobox protein homolog 6 (Homo sapiens, UniProt O95503).
T6 sequence (O95503 whole entry): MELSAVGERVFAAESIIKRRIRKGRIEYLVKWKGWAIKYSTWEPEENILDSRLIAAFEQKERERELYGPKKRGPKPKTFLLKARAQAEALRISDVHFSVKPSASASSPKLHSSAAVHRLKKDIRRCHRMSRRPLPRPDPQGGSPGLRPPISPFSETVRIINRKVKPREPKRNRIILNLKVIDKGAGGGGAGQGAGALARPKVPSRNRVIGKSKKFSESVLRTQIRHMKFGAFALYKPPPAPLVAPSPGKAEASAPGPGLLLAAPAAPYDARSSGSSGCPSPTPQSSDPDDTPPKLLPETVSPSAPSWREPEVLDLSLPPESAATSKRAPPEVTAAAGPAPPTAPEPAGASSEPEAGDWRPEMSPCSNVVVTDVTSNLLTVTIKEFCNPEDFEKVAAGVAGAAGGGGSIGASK
Description: Binding affinity to human N-terminal his-tagged CBX6 chromodomain (8 to 65 residues) expressed in Escherichia coli Rosetta BL21(DE3)pLysS by ITC method.

Test [10] concerns the target Chromobox protein homolog 3 (Homo sapiens, UniProt Q13185). Description: Binding affinity to CBX3 chromodomain (unknown origin) by ITC method.

Chromobox protein homolog 1, sequence (P83916 whole entry): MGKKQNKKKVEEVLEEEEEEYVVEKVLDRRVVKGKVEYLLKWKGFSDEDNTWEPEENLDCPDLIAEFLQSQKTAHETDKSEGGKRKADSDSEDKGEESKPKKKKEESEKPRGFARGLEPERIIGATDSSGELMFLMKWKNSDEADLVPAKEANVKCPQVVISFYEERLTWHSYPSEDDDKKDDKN
Chromobox protein homolog 5, sequence (P45973 whole entry): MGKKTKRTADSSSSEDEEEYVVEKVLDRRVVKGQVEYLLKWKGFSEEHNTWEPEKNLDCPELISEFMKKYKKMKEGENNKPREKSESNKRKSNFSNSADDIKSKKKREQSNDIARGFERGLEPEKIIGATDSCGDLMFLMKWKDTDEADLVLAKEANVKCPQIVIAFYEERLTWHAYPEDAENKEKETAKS
Chromobox protein homolog 3, sequence (Q13185 whole entry): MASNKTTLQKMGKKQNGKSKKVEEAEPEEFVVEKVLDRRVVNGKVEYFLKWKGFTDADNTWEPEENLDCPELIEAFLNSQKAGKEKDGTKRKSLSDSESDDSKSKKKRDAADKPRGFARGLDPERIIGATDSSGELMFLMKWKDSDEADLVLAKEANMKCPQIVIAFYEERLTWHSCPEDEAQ

For the molecule `CCN(CC)CCCC[C@H](NC(=O)[C@H](CC(C)C)NC(=O)[C@H](C)NC(=O)[C@H](Cc1ccccc1)NC(=O)c1ccc(C(C)(C)C)cc1)C(=O)N[C@@H](CO)C(=O)OC` ({Benzoyl(4-tBu)}-FAL[Lys(Et2)]S-OMe), the Kd in test [1] is 1800 nM; in [2], 910 nM; in test [3], greater than 100000 nM; in test [4] it was 1200 nM; in test [5], 6300 nM; in [6] it was 850 nM. The Kd was greater than 100000 nM in test [7], 610 nM in [9] and greater than 100000 nM in test [10]. In addition, the result in test [8] was Active.
